Test [1] relates to HepG2. Kind of test: Cytotoxicity against human HepG2 cells after 72 hrs by MTT assay. It counts as functional, cell-based. The note with it: HepG2, 72 h. The method in brief:
(§1)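 Exponentially growing cells seeded at 1–8 × 10³ cells/well and left 24 h. Medium then replaced with medium holding compound in DMSO (final DMSO <0.1%), ten serial threefold dilutions, or DMSO alone. Triplicate wells, 72 h exposure. MTT added, 1 h at 37 °C, formazan dissolved in DMSO, A550 read. IC50 by non-linear regression; mean ± SD of at least three experiments.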
For orientation: Tetrazolium dyes change colour on reduction, which living cells bring about.

In test [2] the test system is BJ. Description: Cytotoxicity against human BJ cells after 72 hrs by MTT assay. It counts as cell-based. The gist of the method:
as §1

The target of test [3] is T1, DNA topoisomerase 1 (Homo sapiens) (UniProt P11387).
T1 sequence (whole entry): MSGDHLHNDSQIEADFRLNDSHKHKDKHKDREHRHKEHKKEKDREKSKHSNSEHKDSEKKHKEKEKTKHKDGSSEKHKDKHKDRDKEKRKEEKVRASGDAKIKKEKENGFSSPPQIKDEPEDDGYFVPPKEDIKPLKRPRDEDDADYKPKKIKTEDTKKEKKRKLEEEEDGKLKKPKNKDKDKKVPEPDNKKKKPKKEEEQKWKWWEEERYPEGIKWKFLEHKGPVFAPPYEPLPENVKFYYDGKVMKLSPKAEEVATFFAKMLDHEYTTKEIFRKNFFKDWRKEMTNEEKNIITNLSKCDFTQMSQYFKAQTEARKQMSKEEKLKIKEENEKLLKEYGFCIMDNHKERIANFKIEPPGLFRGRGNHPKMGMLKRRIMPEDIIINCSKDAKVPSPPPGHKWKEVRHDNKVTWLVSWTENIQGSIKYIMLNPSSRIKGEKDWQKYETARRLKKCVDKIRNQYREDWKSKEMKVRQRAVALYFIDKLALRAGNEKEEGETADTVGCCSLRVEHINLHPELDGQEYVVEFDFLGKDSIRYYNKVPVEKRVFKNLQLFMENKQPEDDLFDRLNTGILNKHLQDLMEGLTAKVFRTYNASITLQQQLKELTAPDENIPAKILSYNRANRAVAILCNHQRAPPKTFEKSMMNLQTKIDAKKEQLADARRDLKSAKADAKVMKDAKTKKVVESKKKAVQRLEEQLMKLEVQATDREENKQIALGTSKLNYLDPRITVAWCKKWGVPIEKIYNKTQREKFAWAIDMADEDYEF
Kind of test: Inhibition of DNA topoisomerase 1-mediated relaxation of supercoiled plasmid DNA at 100 uM after 3 hrs by gel electrophoresis. The gist of the method: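 Topoisomerase I kit assay. Compound at 100 µM final with 0.5% DMSO. Started with 5 U topo I, run 30 min at 37 °C, stopped with 1% SDS. Products resolved on 1% agarose in TAE at 80 V for 3 h, ethidium-stained. Inhibition scored 0 to 3+.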

Test [4] concerns Jurkat. Kind of test: Cytotoxicity against human Jurkat cells after 72 hrs by XTT assay. It counts as functional, cell-based. The method in brief:
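Exponentially growing Jurkat cells (RPMI 1640, 10% heat-inactivated FBS, 1% P/S, 2 mM glutamine) seeded at 5.5 × 10³ cells/well. Exposed to ten serial threefold dilutions of compound or DMSO vehicle in medium, triplicate wells, 72 h. XTT labeling mixture then added for 4 h at 37 °C, A450 read. IC50 by non-linear regression; mean ± SD of at least three experiments.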

In test [5] the test system is HT-29. Kind of test: Cytotoxicity against human HT-29 cells after 72 hrs by MTT assay. In kind it is functional, cell-based. Conditions: HT-29, 72 h. The method in brief:
as §1

Test [6] concerns HeLa. Kind of test: Cytotoxicity against human HeLa cells after 72 hrs by MTT assay. It counts as functional, cell-based. The method in brief: as §1
In test [7] the test system is PC-3. Description: Cytotoxicity against human PC3 cells after 72 hrs by MTT assay. It counts as functional, cell-based. Conditions: PC-3, 72 h. The method in brief:
as §1

Test [8] concerns BJ. Kind of test: Selectivity ratio of IC50 for human BJ cells to IC50 for human PC3 cells.
Test [9] relates to PC-3. Description: Ratio of betulinic acid IC50 to compound IC50 for human PC3 cells. It counts as functional.
[10] abbreviates: in the assay text read “after 30 mins” for “after 3 hrs”.

The source made the active and inactive calls. The rule behind the calls is not given here.

As a reminder, the IC50 is the concentration that gives 50% inhibition. A higher IC50 goes with weaker potency. With `C=C(C)[C@@H]1CC[C@]2(C(=O)O)CC[C@]3(C)[C@H](CC[C@@H]4[C@@]5(C)CC[C@H](OC(=O)n6ccnc6C)C(C)(C)[C@@H]5CC[C@]43C)[C@@H]12`, the half-maximal inhibitory concentration (IC50) was 7.3 µM in test [1]; 41.3 µM in [2]; 6.1 µM in test [4]; 5.7 µM in test [5]; 7.5 µM in test [6]. In test [3], the inhibition result is “Active”.

As for `C=C(COC)[C@@H]1CC[C@]2(COC(=O)n3cncn3)CC[C@]3(C)[C@H](CC[C@@H]4[C@@]5(C)CC[C@H](O)C(C)(C)[C@@H]5CC[C@]43C)[C@@H]12`, the IC50 in [7] came out at 2.6 µM; in test [1], 9.1 µM; in test [2], 46.6 µM; in [4], 9.5 µM; in [5] it was 5.8 µM; in test [6], 24.3 µM. Besides, the “Ratio IC50” value in test [8] is reported as 15. Besides, the inhibition entry in [3] was “Active”.

Take `C=C(C)[C@@H]1CC[C@]2(C(=O)n3ccnc3C)CC[C@]3(C)[C@H](CC[C@@H]4[C@@]5(C)CCC(=O)C(C)(C)[C@@H]5CC[C@]43C)[C@@H]12`: the IC50 amounted to 5.5 µM in test [1]; 48.4 µM in test [2]; 5.3 µM in test [4]; 4.7 µM in [5]; 4.2 µM in test [6]. The inhibition result in test [3] was “inactive”.

Consider `C=C(C)[C@@H]1CC[C@]2(C(=O)O)CC[C@]3(C)[C@H](CC[C@@H]4[C@@]5(C)CC[C@H](O)C(C)(C)[C@@H]5CC[C@]43C)[C@@H]12` [BETULINIC ACID], for which the IC50 in test [7] is 21.5 µM; in test [1], 36.4 µM; in test [4], 26.9 µM; in [5], 12.8 µM; in test [6], 26 µM.

For the molecule `C=C(C)[C@@H]1CC[C@]2(C(=O)n3cncn3)CC[C@]3(C)[C@H](CC[C@@H]4[C@@]5(C)CC[C@H](OC(=O)n6cncn6)C(C)(C)[C@@H]5CC[C@]43C)[C@@H]12`, the half-inhibitory concentration (IC50) in test [7] is 1.1 µM; in [1] it was 6.8 µM; in [2], 19.4 µM; in [4], 11.6 µM; in test [5], 1.9 µM; in test [6], 4.1 µM. Moreover, the entries for the “Ratio IC50” value in test [8] and in [9] were 15 and 19, respectively. In test [3], the inhibition result is “Active”.

Consider `C=C(C)[C@@H]1CC[C@]2(COC(=O)n3cncn3)CC[C@]3(C)[C@H](CC[C@@H]4[C@@]5(C)CC[C@H](O)C(C)(C)[C@@H]5CC[C@]43C)[C@@H]12`, for which the IC50 is 4.7 µM in test [7] and 7.6 µM in [5]. For the same molecule, the inhibition entry in test [3] was “inactive”.

For the molecule `C=C(C)[C@@H]1CC[C@]2(C(=O)n3cncn3)CC[C@]3(C)[C@H](CC[C@@H]4[C@@]5(C)C=C(O)C(=O)C(C)(C)[C@@H]5CC[C@]43C)[C@@H]12`, the IC50 in [7] came to 1.8 µM; in test [1], 7.4 µM; in [2] it was 27.9 µM; in [4], 10.5 µM; in [5], 3.3 µM; in test [6] it was 5.4 µM. Also, the “Ratio IC50” value turned out to be 15 in test [8] and 12 in [9]. For the same molecule, the inhibition entry in test [3] (setting [10]) was “Active”.

For `C=C(C)[C@@H]1CC[C@]2(C(=O)O)CC[C@]3(C)[C@H](CC[C@@H]4[C@@]5(C)C=C(OC(=O)n6ccnc6C)C(=O)C(C)(C)[C@@H]5CC[C@]43C)[C@@H]12`, the IC50 in test [1] was 4.7 µM; in [2], 37.2 µM; in test [4] it was 9.4 µM; in test [5], 5.9 µM; in [6], 6.4 µM. The inhibition entry in test [3] (setting [10]) is “Active”.

Turning to `C=C(C)[C@@H]1CC[C@]2(COC(=O)n3cncn3)CC[C@]3(C)[C@H](CC[C@@H]4[C@@]5(C)CC[C@H](OC(=O)n6cncn6)C(C)(C)[C@@H]5CC[C@]43C)[C@@H]12`, the IC50 was determined as 7.9 µM in test [7] and 17.5 µM in test [5]. Moreover, in test [3], the inhibition entry is “inactive”.

In the case of `C=C(C)[C@@H]1CC[C@]2(CO)CC[C@]3(C)[C@H](CC[C@@H]4[C@@]5(C)CC[C@H](OC(=O)n6cncn6)C(C)(C)[C@@H]5CC[C@]43C)[C@@H]12`, the IC50 in test [7] was found to be 2.1 µM; in test [1], 7.3 µM; in test [2], 39.4 µM; in [4], 12.2 µM; in test [5] it was 4.9 µM; in [6] it was 6.9 µM. The “Ratio IC50” value in [8] was 15. Further, the inhibition entry in test [3] (setting [10]) is “Active”.
